What all share (assay type): ADME
For one data set, the target named is Cytochrome P450 3A5 (Homo sapiens, UniProt P20815). Kind of data set: Drug level of the compound assessed as recombinant CYP3A5 (unknown origin)-mediated metabolite formation treated with budesonide by MS/MS analysis. The following applies: recombinant enzyme. An outline of the steps:
(§1)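 Metabolite profiling used 50 pmol recombinant P450 (with reductase and cytochrome b5) and 100 μM substrate in 30 mM potassium phosphate (pH 7.4). Reactions were started with 1.3 mM NADPH at 37°C, with no-NADPH negative controls. They were stopped with cold acetonitrile, deproteinized by centrifugation, and metabolites were extracted on C-18 cartridges for MS analysis.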

The target in another data set is Cytochrome P450 3A7 (Homo sapiens, UniProt P24462). Nature of the data set: Drug level of the compound assessed as recombinant CYP3A7 (unknown origin)-mediated metabolite formation treated with budesonide by MS/MS analysis. The following applies: recombinant enzyme. The procedure, abridged: as §1
Chain of Cytochrome P450 3A7 (P24462 whole entry): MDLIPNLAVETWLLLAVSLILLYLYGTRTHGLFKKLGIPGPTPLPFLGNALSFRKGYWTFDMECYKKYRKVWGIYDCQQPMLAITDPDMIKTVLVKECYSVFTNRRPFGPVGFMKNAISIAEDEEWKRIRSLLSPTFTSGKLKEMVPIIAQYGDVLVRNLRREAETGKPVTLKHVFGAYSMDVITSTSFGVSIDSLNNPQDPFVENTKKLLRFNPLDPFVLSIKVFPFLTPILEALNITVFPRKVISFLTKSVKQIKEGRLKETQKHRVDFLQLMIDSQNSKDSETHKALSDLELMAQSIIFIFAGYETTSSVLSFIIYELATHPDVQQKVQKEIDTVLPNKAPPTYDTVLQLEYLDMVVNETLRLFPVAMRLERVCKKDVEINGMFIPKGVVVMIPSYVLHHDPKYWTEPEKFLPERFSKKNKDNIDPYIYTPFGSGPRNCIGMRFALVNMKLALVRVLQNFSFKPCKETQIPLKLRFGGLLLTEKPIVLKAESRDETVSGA
Data set [1] has as its target T1, Cytochrome P450 3A4 (Homo sapiens, UniProt P08684). Nature of the data set: Drug level of the compound assessed as recombinant CYP3A4 (unknown origin)-mediated metabolite formation treated with budesonide by MS/MS analysis. Conditions: recombinant enzyme. An outline of the steps: as §1
Data set [2] concerns the target T1, Cytochrome P450 3A4. Nature of the data set: Drug metabolism assessed as recombinant CYP3A4 (unknown origin)-mediated 6beta-hydroxy, 21-carboxy triamcinolone acetonide metabolite retention time by MS/MS analysis. The following applies: recombinant enzyme. An outline of the steps:
as §1

In data set [3] the target is T1, Cytochrome P450 3A4. Kind of data set: Drug level of the compound assessed as recombinant CYP3A4 (unknown origin)-mediated metabolite formation treated with triamcinolone acetonide by MS/MS analysis. The following applies: recombinant enzyme. An outline of the steps: as §1
For data set [4], the target named is T1, Cytochrome P450 3A4. Nature of the data set: Drug metabolism assessed as recombinant CYP3A4 (unknown origin)-mediated delta6-flunisolide metabolite retention time by MS/MS analysis. The following applies: recombinant enzyme. The procedure, abridged: as §1
In data set [5] the target is T1, Cytochrome P450 3A4. Nature of the data set: Drug level of the compound assessed as recombinant CYP3A4 (unknown origin)-mediated metabolite formation treated with flunisolide by MS/MS analysis. Conditions: recombinant enzyme. The procedure, abridged:
as §1

Data set [6] concerns the target T1, Cytochrome P450 3A4. Kind of data set: Drug metabolism assessed as recombinant CYP3A4 (unknown origin)-mediated 21-carboxy flunisolide metabolite retention time by MS/MS analysis. Conditions: recombinant enzyme. The procedure, abridged:
as §1

Data set [7] has as its target T1, Cytochrome P450 3A4. Kind of data set: Drug metabolism assessed as recombinant CYP3A4 (unknown origin)-mediated 21-carboxy triamcinolone acetonide metabolite retention time by MS/MS analysis. The following applies: recombinant enzyme. The procedure, abridged: as §1
Data set [8] deals with T1, Cytochrome P450 3A4. Kind of data set: Drug metabolism assessed as recombinant CYP3A4 (unknown origin)-mediated 21-nortriamcincolone acetonide metabolite retention time by MS/MS analysis. The following applies: recombinant enzyme. The procedure, abridged:
as §1

In data set [9] the target is T1, Cytochrome P450 3A4. Kind of data set: Drug metabolism assessed as recombinant CYP3A4 (unknown origin)-mediated delta6-triamcinolone acetonide metabolite retention time by MS/MS analysis. The following applies: recombinant enzyme. An outline of the steps: as §1
The target of data set [10] is T1, Cytochrome P450 3A4. Nature of the data set: Drug metabolism assessed as recombinant CYP3A4 (unknown origin)-mediated 17beta-carboxy fluticasone propionate metabolite retention time by MS/MS analysis. Conditions: recombinant enzyme. The procedure, abridged:
as §1

For data set [11], the target named is T1, Cytochrome P450 3A4. Kind of data set: Drug level of the compound assessed as recombinant CYP3A4 (unknown origin)-mediated metabolite formation treated with fluticasone propionate by MS/MS analysis. Conditions: recombinant enzyme. The procedure, abridged: as §1
The target of data set [12] is T1, Cytochrome P450 3A4. Nature of the data set: Drug metabolism assessed as recombinant CYP3A4 (unknown origin)-mediated 6beta-hydroxy triamcinolone acetonide metabolite retention time by MS/MS analysis. Conditions: recombinant enzyme. The procedure, abridged: as §1
Data set [13] has as its target T1, Cytochrome P450 3A4. Kind of data set: Drug metabolism assessed as recombinant CYP3A4 (unknown origin)-mediated 16alpha-hydroxy prednisolone metabolite formation by MS/MS analysis. The following applies: recombinant enzyme.
For the next data set, the target named is CYP3A4 (Homo sapiens, UniProt P08684). Nature of the data set: Activity at recombinant CYP3A4 (unknown origin) assessed as half life at 1 uM by LC-MS analysis. An outline of the steps:
(§2)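 Recombinant P450 co-expressing P450 reductase and cytochrome b5, 10 pmol, with 1 μM substrate in 30 mM potassium phosphate (pH 7.4). Started with 1.3 mM NADPH at 37°C; no-NADPH negative controls. Samples at 0–20 min were quenched in cold acetonitrile with prednisolone internal standard and run by LC/MS, in triplicate. Parent/IS ratio vs time fitted to one-phase exponential decay; t1/2 = 0.69/kobs.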

The target in a further data set is CYP3A5 (Homo sapiens, UniProt P20815). Nature of the data set: Activity at recombinant CYP3A5 (unknown origin) assessed as half life at 1 uM by LC-MS analysis. The procedure, abridged: as §2
Chain of CYP3A5 (P20815 whole entry): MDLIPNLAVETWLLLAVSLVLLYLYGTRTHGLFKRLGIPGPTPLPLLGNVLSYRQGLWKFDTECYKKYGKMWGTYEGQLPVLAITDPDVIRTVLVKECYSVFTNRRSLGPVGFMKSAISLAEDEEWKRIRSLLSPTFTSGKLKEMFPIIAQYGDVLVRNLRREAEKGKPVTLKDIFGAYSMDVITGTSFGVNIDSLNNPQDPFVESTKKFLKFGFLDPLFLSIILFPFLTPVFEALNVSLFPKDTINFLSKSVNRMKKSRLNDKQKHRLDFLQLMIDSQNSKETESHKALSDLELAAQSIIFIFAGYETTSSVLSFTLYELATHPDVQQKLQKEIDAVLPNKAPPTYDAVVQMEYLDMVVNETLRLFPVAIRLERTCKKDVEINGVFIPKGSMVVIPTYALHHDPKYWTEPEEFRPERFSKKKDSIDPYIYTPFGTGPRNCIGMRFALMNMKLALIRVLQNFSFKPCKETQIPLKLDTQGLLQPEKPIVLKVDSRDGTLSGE
In another data set the target is CYP3A7 (Homo sapiens, UniProt P24462). Kind of data set: Activity at recombinant CYP3A7 (unknown origin) assessed as half life at 1 uM by LC-MS analysis. The procedure, abridged: as §2
Chain of CYP3A7 (P24462 whole entry): as the sequence (P24462 whole entry) above
Data set [14] addresses T1, Cytochrome P450 3A4. Kind of data set: Drug metabolism assessed as recombinant CYP3A4 (unknown origin)-mediated delta6-budesonide metabolite formation by MS/MS analysis. The following applies: recombinant enzyme. An outline of the steps:
as §1

The target of data set [15] is T1, Cytochrome P450 3A4. Nature of the data set: Drug metabolism assessed as recombinant CYP3A4 (unknown origin)-mediated 16alpha-hydroxy prednisolone metabolite formation by MS/MS analysis in presence of esterase inhibitor. The following applies: recombinant enzyme.
The target in data set [16] is T1, Cytochrome P450 3A4. Nature of the data set: Drug metabolism assessed as recombinant CYP3A4 (unknown origin)-mediated 6beta-hydroxy budesonide metabolite formation by MS/MS analysis. Conditions: recombinant enzyme. An outline of the steps:
as §1

Data set [17] has as its target T1, Cytochrome P450 3A4. Kind of data set: Drug metabolism assessed as recombinant CYP3A4 (unknown origin)-mediated 23-hydroxy budesonide metabolite formation by MS/MS analysis. The following applies: recombinant enzyme. The procedure, abridged:
as §1

For data set [18], the target named is T1, Cytochrome P450 3A4. Nature of the data set: Drug metabolism assessed as recombinant CYP3A4 (unknown origin)-mediated keto-flunisolide metabolite retention time by MS/MS analysis. Conditions: recombinant enzyme. The procedure, abridged:
as §1

By half-life is commonly meant how long it takes for the measured level to halve.

T1 sequence (P08684 whole entry): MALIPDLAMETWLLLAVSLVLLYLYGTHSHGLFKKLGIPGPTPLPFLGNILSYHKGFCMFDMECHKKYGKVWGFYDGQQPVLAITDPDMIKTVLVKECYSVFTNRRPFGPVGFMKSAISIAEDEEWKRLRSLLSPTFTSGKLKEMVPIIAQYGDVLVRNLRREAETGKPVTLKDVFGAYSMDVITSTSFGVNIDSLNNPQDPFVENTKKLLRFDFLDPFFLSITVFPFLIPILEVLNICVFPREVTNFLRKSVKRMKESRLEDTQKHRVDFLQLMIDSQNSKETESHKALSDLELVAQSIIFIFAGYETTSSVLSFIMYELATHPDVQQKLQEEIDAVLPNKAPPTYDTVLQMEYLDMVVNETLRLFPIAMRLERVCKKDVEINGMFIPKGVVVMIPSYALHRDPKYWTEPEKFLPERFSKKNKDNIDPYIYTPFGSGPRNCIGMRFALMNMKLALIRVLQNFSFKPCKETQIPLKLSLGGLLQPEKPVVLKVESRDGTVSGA
Chain of CYP3A4 (P08684 whole entry): as above
Chain of Cytochrome P450 3A5 (P20815 whole entry): as the sequence (P20815 whole entry) above

With `CCC(O)C1O[C@@H]2C[C@H]3[C@@H]4CCC5=CC(=O)C=C[C@]5(C)[C@H]4[C@@H](O)C[C@]3(C)[C@]2(C(=O)CO)O1` (stereo not given in full), the Drug metabolism entry on Cytochrome P450 3A5, at Cytochrome P450 3A7 and at Cytochrome P450 3A4 [1] was “metabolite_detected” throughout.

For `CC1(C)O[C@@H]2C[C@H]3[C@@H]4C[C@@H](O)C5=CC(=O)C=C[C@]5(C)[C@@]4(F)[C@@H](O)C[C@]3(C)[C@]2(C(=O)C(=O)O)O1`, on Cytochrome P450 3A4 [2], the Retention_time is listed as 16.4 min. Further, the Drug metabolism entry at Cytochrome P450 3A4 [3] is “metabolite_detected”.

`CC1(C)O[C@@H]2C[C@H]3[C@@H]4C=C(F)C5=CC(=O)C=C[C@]5(C)[C@H]4[C@@H](O)C[C@]3(C)[C@]2(C(=O)CO)O1`: at Cytochrome P450 3A4 [4], the Retention_time is 20.6 min. Further, the Drug metabolism entry on Cytochrome P450 3A4 [5] was “metabolite_detected”.

Regarding `CC1(C)O[C@@H]2C[C@H]3[C@@H]4CC(=O)C5=CC(=O)C=C[C@]5(C)[C@H]4[C@@H](O)C[C@]3(C)[C@]2(C(=O)CO)O1`, on Cytochrome P450 3A4 [5], the Drug metabolism entry is recorded as “metabolite_detected”.

As to `CC1(C)O[C@@H]2C[C@H]3[C@@H]4C[C@H](F)C5=CC(=O)C=C[C@]5(C)[C@H]4[C@@H](O)C[C@]3(C)[C@]2(C(=O)C(=O)O)O1`, the Retention_time on Cytochrome P450 3A4 [6] amounted to 23.1 min. The Drug metabolism result on Cytochrome P450 3A4 [5] is recorded as “metabolite_detected”.

On to `CC1(C)O[C@@H]2C[C@H]3[C@@H]4CCC5=CC(=O)C=C[C@]5(C)[C@@]4(F)[C@@H](O)C[C@]3(C)[C@]2(C(=O)C(=O)O)O1`, for which the Retention_time at Cytochrome P450 3A4 [7] was 23.7 min. On Cytochrome P450 3A4 [3], the Drug metabolism entry is reported as “metabolite_detected”.

On to `CC1(C)O[C@@H]2C[C@H]3[C@@H]4CCC5=CC(=O)C=C[C@]5(C)[C@@]4(F)[C@@H](O)C[C@]3(C)[C@]2(C(=O)O)O1`, for which the Retention_time on Cytochrome P450 3A4 [8] came to 18.9 min. Further, the Drug metabolism entry at Cytochrome P450 3A4 [3] was “metabolite_detected”.

On to `CC1(C)O[C@@H]2C[C@H]3[C@@H]4C=CC5=CC(=O)C=C[C@]5(C)[C@@]4(F)[C@@H](O)C[C@]3(C)[C@]2(C(=O)CO)O1`, for which the Retention_time on Cytochrome P450 3A4 [9] is on record as 19.1 min. For the same compound, at Cytochrome P450 3A4 [3], the Drug metabolism result was “metabolite_detected”.

For `CCC(=O)O[C@]1(C(=O)O)[C@H](C)C[C@H]2[C@@H]3C[C@H](F)C4=CC(=O)C=C[C@]4(C)[C@@]3(F)[C@@H](O)C[C@@]21C`, on Cytochrome P450 3A4 [10], the Retention_time was 19.7 min. In addition, at Cytochrome P450 3A4 [11], the Drug metabolism entry was “metabolite_detected”.

Consider `C[C@]12C=CC(=O)C=C1CC[C@@H]1[C@@H]2[C@@H](O)C[C@@]2(C)[C@H]1C[C@@H](O)[C@]2(O)C(=O)CO`, for which the Drug metabolism entry at Cytochrome P450 3A5, at Cytochrome P450 3A7 and at Cytochrome P450 3A4 [1] was “metabolite_detected” throughout.

On to `CC1(C)O[C@@H]2C[C@H]3[C@@H]4C[C@@H](O)C5=CC(=O)C=C[C@]5(C)[C@@]4(F)[C@@H](O)C[C@]3(C)[C@]2(C(=O)CO)O1`, for which the Retention_time at Cytochrome P450 3A4 [12] amounted to 14.9 min. Further, the Drug metabolism entry at Cytochrome P450 3A4 [3] is reported as “metabolite_detected”.

For the compound `CCCC1O[C@@H]2C[C@H]3[C@@H]4C=CC5=CC(=O)C=C[C@]5(C)[C@H]4[C@@H](O)C[C@]3(C)[C@]2(C(=O)CO)O1` (stereo not given in full), the Drug metabolism result on Cytochrome P450 3A5, at Cytochrome P450 3A7 and on Cytochrome P450 3A4 [1] was “metabolite_detected” in each case.

For the compound `CCCC1O[C@@H]2C[C@H]3[C@@H]4C[C@@H](O)C5=CC(=O)C=C[C@]5(C)[C@H]4[C@@H](O)C[C@]3(C)[C@]2(C(=O)CO)O1` (stereo not given in full), the Drug metabolism entry at Cytochrome P450 3A5, at Cytochrome P450 3A7 and on Cytochrome P450 3A4 [1] was “metabolite_detected” throughout.

In the case of `CCCC1O[C@@H]2C[C@H]3[C@@H]4CCC5=CC(=O)C=C[C@]5(C)[C@H]4[C@@H](O)C[C@]3(C)[C@]2(C(=O)CO)O1` (stereo not given in full) [BUDESONIDE], the Drug metabolism entry is listed as “metabolite_detected” on Cytochrome P450 3A4 [13]; “metabolite_detected” at Cytochrome P450 3A4 [14]; “metabolite_not_detected” on Cytochrome P450 3A4 [15]; “metabolite_detected” at Cytochrome P450 3A4 [16]; “metabolite_detected” on Cytochrome P450 3A4 [17]. In addition, the half-life at 1 µM at CYP3A4 was 11 min; at CYP3A5, 40 min; at CYP3A7, 71 min.

On to `CC1(C)O[C@@H]2C[C@H]3[C@@H]4C[C@H](F)C5=CC(=O)C=C[C@]5(C)[C@H]4[C@@H](O)C[C@]3(C)[C@]2(C(=O)CO)O1` [FLUNISOLIDE], for which, on CYP3A4, the half-life at 1 µM was 16 min. For the same compound, the Retention_time at Cytochrome P450 3A4 [18] was found to be 15.8 min.

`CCC(=O)O[C@]1(C(=O)SCF)[C@H](C)C[C@H]2[C@@H]3C[C@H](F)C4=CC(=O)C=C[C@]4(C)[C@@]3(F)[C@@H](O)C[C@@]21C` [FLUTICASONE PROPIONATE]: the values for the half-life at 1 µM on CYP3A4, on CYP3A5 and on CYP3A7 were 0.86 min, 16 min and 58 min, respectively.

On to `CC1(C)O[C@@H]2C[C@H]3[C@@H]4CCC5=CC(=O)C=C[C@]5(C)[C@@]4(F)[C@@H](O)C[C@]3(C)[C@]2(C(=O)CO)O1` [TRIAMCINOLONE ACETONIDE], for which the half-life at 1 µM was found to be 12 min on CYP3A4, 130 min at CYP3A5 and 213 min on CYP3A7.

The values are drawn from ChEMBL document CHEMBL3525921, “Metabolic pathways of inhaled glucocorticoids by the CYP3A enzymes” (Drug Metab Dispos, 2013).
